Test results taken from the M2OR odorant receptor database.

Columns and labels:
Conditions in all cases: stereoisomer not certain
A0A140T8K0 = system: T1, A0A140T8K0
T1 sequence (whole entry): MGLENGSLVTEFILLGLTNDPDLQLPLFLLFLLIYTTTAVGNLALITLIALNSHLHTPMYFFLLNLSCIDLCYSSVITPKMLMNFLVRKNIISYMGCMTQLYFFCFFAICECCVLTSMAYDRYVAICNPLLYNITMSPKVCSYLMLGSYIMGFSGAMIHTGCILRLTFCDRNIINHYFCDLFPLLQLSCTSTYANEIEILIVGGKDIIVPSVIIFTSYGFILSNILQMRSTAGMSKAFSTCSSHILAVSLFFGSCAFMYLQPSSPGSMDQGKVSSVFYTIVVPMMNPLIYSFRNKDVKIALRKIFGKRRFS
Outline: (§1)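 Assay methods differ from source to source, frequently being transient luciferase assays in mammalian cell lines. For each receptor–molecule pair, the label responsive (active) applies when the original authors judged the measured signal statistically different from baseline, and non-responsive (inactive) applies otherwise.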

A0A140T8K4 = system: T2, A0A140T8K4
T2 sequence (whole entry): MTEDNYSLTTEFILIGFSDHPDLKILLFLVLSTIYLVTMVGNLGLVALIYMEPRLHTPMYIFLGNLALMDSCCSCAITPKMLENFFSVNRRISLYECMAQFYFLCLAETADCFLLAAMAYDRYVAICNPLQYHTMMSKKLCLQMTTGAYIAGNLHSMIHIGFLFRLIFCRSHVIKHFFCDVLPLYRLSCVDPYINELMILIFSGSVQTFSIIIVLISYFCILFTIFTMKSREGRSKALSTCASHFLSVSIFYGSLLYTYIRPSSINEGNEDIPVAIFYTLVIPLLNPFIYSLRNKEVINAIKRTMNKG
Outline: as §1

A0A1L1SVG7 = system: T3, A0A1L1SVG7
T3 sequence (whole entry): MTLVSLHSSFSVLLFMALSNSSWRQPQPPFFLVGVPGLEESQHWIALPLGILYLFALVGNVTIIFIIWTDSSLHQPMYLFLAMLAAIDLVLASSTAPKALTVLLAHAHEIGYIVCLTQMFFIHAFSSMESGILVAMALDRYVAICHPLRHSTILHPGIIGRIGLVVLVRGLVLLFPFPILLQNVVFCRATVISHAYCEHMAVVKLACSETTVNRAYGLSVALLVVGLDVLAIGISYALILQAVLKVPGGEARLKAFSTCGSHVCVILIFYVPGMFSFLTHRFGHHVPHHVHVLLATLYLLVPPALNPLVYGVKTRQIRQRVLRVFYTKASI
Outline: as §1

CCCCCCCCCCO
odorant receptor agonist call (A0A140T8K0): inactive | odorant receptor agonist call (A0A140T8K4): inactive | odorant receptor agonist call (A0A1L1SVG7): inactive

C=C(C)C1CCC(C)C(=O)C1 (stereo unspecified)
odorant receptor agonist call (A0A140T8K0): inactive | odorant receptor agonist call (A0A140T8K4): active | odorant receptor agonist call (A0A1L1SVG7): inactive

CCOC(=O)C(C)C
odorant receptor agonist call (A0A140T8K0): inactive | odorant receptor agonist call (A0A140T8K4): inactive | odorant receptor agonist call (A0A1L1SVG7): inactive

CC(C)=CCCC(C)CCO (stereo unspecified)
odorant receptor agonist call (A0A140T8K0): inactive | odorant receptor agonist call (A0A140T8K4): inactive | odorant receptor agonist call (A0A1L1SVG7): inactive

CCCC(=O)C(C)=O
odorant receptor agonist call (A0A140T8K0): inactive | odorant receptor agonist call (A0A140T8K4): inactive | odorant receptor agonist call (A0A1L1SVG7): inactive

CCCCCC1=C(C)CCC1=O
odorant receptor agonist call (A0A140T8K0): inactive | odorant receptor agonist call (A0A140T8K4): inactive | odorant receptor agonist call (A0A1L1SVG7): inactive

CCCCCCCO
odorant receptor agonist call (A0A140T8K0): inactive | odorant receptor agonist call (A0A140T8K4): inactive | odorant receptor agonist call (A0A1L1SVG7): inactive

CC(C)=CCCC(C)=CCO
odorant receptor agonist call (A0A140T8K0): inactive | odorant receptor agonist call (A0A140T8K4): inactive | odorant receptor agonist call (A0A1L1SVG7): inactive

CCCCCC(=O)CC
odorant receptor agonist call (A0A140T8K0): inactive | odorant receptor agonist call (A0A140T8K4): inactive | odorant receptor agonist call (A0A1L1SVG7): inactive

c1ccccc1
odorant receptor agonist call (A0A140T8K0): inactive | odorant receptor agonist call (A0A140T8K4): inactive | odorant receptor agonist call (A0A1L1SVG7): inactive

O=C1Cc2ccccc2O1
odorant receptor agonist call (A0A140T8K0): inactive | odorant receptor agonist call (A0A140T8K4): inactive | odorant receptor agonist call (A0A1L1SVG7): inactive

CCCCCCCCCO
odorant receptor agonist call (A0A140T8K0): inactive | odorant receptor agonist call (A0A140T8K4): inactive | odorant receptor agonist call (A0A1L1SVG7): inactive

CCCCCCCC(C)=O
odorant receptor agonist call (A0A140T8K0): inactive | odorant receptor agonist call (A0A140T8K4): inactive | odorant receptor agonist call (A0A1L1SVG7): inactive

CCCCCCCCS
odorant receptor agonist call (A0A140T8K0): inactive | odorant receptor agonist call (A0A140T8K4): inactive | odorant receptor agonist call (A0A1L1SVG7): inactive

CCCCOC=O
odorant receptor agonist call (A0A140T8K0): inactive | odorant receptor agonist call (A0A140T8K4): inactive | odorant receptor agonist call (A0A1L1SVG7): inactive

CCCCC(=O)O
odorant receptor agonist call (A0A140T8K0): inactive | odorant receptor agonist call (A0A140T8K4): inactive | odorant receptor agonist call (A0A1L1SVG7): inactive

C=CCOC(=O)CCCCCC
odorant receptor agonist call (A0A140T8K0): inactive | odorant receptor agonist call (A0A140T8K4): inactive | odorant receptor agonist call (A0A1L1SVG7): inactive

CC12CCC(CC1=O)C2(C)C (stereo unspecified)
odorant receptor agonist call (A0A140T8K0): inactive | odorant receptor agonist call (A0A140T8K4): inactive | odorant receptor agonist call (A0A1L1SVG7): inactive

CCC(=O)O
odorant receptor agonist call (A0A140T8K0): inactive | odorant receptor agonist call (A0A140T8K4): inactive | odorant receptor agonist call (A0A1L1SVG7): inactive

CCC(=O)C(=O)CC
odorant receptor agonist call (A0A140T8K0): inactive | odorant receptor agonist call (A0A140T8K4): inactive | odorant receptor agonist call (A0A1L1SVG7): inactive

CC(=O)OCc1ccccc1
odorant receptor agonist call (A0A140T8K0): inactive | odorant receptor agonist call (A0A140T8K4): inactive | odorant receptor agonist call (A0A1L1SVG7): inactive

CCCCCOC(=O)CCCCC
odorant receptor agonist call (A0A140T8K0): inactive | odorant receptor agonist call (A0A140T8K4): inactive | odorant receptor agonist call (A0A1L1SVG7): inactive

CCCCCCCCCS
odorant receptor agonist call (A0A140T8K0): inactive | odorant receptor agonist call (A0A140T8K4): inactive | odorant receptor agonist call (A0A1L1SVG7): inactive

CCCCC(=O)CC
odorant receptor agonist call (A0A140T8K0): inactive | odorant receptor agonist call (A0A140T8K4): inactive | odorant receptor agonist call (A0A1L1SVG7): inactive

CCCCCCCCO
odorant receptor agonist call (A0A140T8K0): inactive | odorant receptor agonist call (A0A140T8K4): inactive | odorant receptor agonist call (A0A1L1SVG7): inactive

CCCCCCC(C)=O
odorant receptor agonist call (A0A140T8K0): inactive | odorant receptor agonist call (A0A140T8K4): inactive | odorant receptor agonist call (A0A1L1SVG7): inactive

CCCCCCOC(C)=O
odorant receptor agonist call (A0A140T8K0): inactive | odorant receptor agonist call (A0A140T8K4): inactive | odorant receptor agonist call (A0A1L1SVG7): inactive
